Measurements published in ChEMBL document CHEMBL3393058 (Eur J Med Chem, 2014).
In brackets after ≈: the same amount, converted by molar mass. Activity calls are given as the source filed them. The rule behind the calls is not given here.

Key:
[1] = molecular target: T1, Protein tyrosine phosphatase type IVA 2 (Homo sapiens, UniProt Q12974); assay: Inhibition of PRL2 (unknown origin) using DiFMUP as fluorogenic phosphate substrate assessed as DiFMUP dephosphorylation
T1 sequence (Q12974 whole entry): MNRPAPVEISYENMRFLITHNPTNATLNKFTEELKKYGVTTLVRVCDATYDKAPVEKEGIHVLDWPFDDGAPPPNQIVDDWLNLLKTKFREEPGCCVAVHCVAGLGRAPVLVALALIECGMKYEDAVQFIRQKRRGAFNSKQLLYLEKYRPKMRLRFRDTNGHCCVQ

HEK293 [2] = assay: Cytotoxicity against human HEK293 cells expressing human PRL-3 at 50 to 75 uM after 16 hrs by MTT assay; format: cell-based; settings: hek293, 16 h
How it was run: (§1)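 Tetracycline-induced stable HEK293 Flp-In T-REx lines (PRL-1, PRL-2, PRL-3 or empty vector) were seeded at 10000 cells/well. After 24 h, compound or DMSO was added for 16 h. MTT was then added in fresh medium for 4 h at 37 °C, formazan dissolved in DMSO, and A570 read. Data were normalized to DMSO vehicle, run in triplicate in ≥2 independent experiments, with two-sided t-test versus vehicle.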

HEK293 [3] = assay: Cytotoxicity against human HEK293 cells expressing human PRL-2 at 50 to 75 uM after 16 hrs by MTT assay; format: cell-based; settings: hek293, 16 h; how it was run: as §1
[4] = molecular target: T2, Protein tyrosine phosphatase type IVA 3 (Homo sapiens, UniProt O75365); assay: Inhibition of PRL3 (unknown origin) using DiFMUP as fluorogenic phosphate substrate assessed as DiFMUP dephosphorylation
Homo sapiens [5] = species on record: Homo sapiens; assay: Selectivity index, 1 - (inhibition of PRL3/inhibition of VHR) at 50 uM
Homo sapiens [6] = species on record: Homo sapiens; assay: Selectivity index, 1 - (inhibition of PRL3/inhibition of PTP1B) at 50 uM
Homo sapiens [7] = species on record: Homo sapiens; assay: Selectivity index, 1 - (inhibition of PRL3/inhibition of TCPTP) at 50 uM
[8] = molecular target: T3, Protein tyrosine phosphatase type IVA 1 (Homo sapiens, UniProt Q93096); assay: Inhibition of PRL1 (unknown origin) using DiFMUP as fluorogenic phosphate substrate assessed as DiFMUP dephosphorylation
T3 sequence (Q93096 whole entry): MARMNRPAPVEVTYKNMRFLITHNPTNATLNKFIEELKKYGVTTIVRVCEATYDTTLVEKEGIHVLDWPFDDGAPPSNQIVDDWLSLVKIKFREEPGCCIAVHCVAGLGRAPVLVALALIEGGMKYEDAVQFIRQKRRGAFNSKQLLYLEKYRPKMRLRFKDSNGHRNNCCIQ

HEK293 [9] = assay: Cytotoxicity against human HEK293 cells expressing human PRL-1 at 50 to 75 uM after 16 hrs by MTT assay; format: cell-based; settings: hek293, 16 h; how it was run: as §1
[10] = Solubility in buffer assessed as light scattering; format: physicochemical
How it was run: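 Light scattering of compounds in phosphatase assay buffer was measured by nephelometry against a buffer blank, across the concentration range used for IC50 determination.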

HEK293 [11] = assay: Cytotoxicity against human HEK293 cells expressing empty vector at 75 uM after 16 hrs by MTT assay; format: cell-based; settings: hek293, 16 h; how it was run: as §1
[12] = Drug localization in plasma membrane of HEK293 cells transfected with mKate-PRL-3 at 50 uM incubated for 30 mins by confocal microscopy; format: ADME; settings: human, hek293, 0.5 h
How it was run: (§2)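 HEK293 cells were transfected with 0.1 μg mKate-PRL-3 18 h before imaging. Confocal imaging used a 63× oil objective, with mKate excited at 561 nm and compound at 405 nm.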

[13] = Drug localization in inner membrane compartments of HEK293 cells transfected with mKate-PRL-3 at 50 uM incubated for 30 mins by confocal microscopy; format: ADME; settings: human, hek293, 0.5 h; how it was run: as §2
[14] = molecular target: T2, Protein tyrosine phosphatase type IVA 3; settings: HEK293, 75 uM
HEK293 [15] = assay: Inhibition of cell proliferation of human HEK293 cells expressing empty vector at 20 uM after 1 to 9 days by MTT assay; format: cell-based; settings: hek293, 20 µM
How it was run: (§3)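 Stable HEK293 lines (PRL-3 or empty vector) were seeded at 1500 cells/well in tetracycline-containing growth medium. Compound or DMSO vehicle was added immediately after seeding. On each indicated day, MTT was added for 4 h at 37 °C, formazan dissolved in DMSO, and absorbance read at 570 nm, in triplicate.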

HEK293 [16] = assay: Inhibition of cell proliferation of human HEK293 cells expressing human PRL-3 at 20 uM after 1 to 9 days by MTT assay; format: functional, cell-based; how it was run: as §3
[17] = molecular target: T2, Protein tyrosine phosphatase type IVA 3; settings: HEK293, 35 uM
HEK293 [18] = assay: Effect on cell proliferation of human HEK293 cells expressing human PRL-3 at 50 uM after 1 to 9 days by MTT assay; format: functional, cell-based; how it was run: as §3
[19] = molecular target: T2, Protein tyrosine phosphatase type IVA 3; settings: HEK293, 50 uM
[20] = molecular target: T4, Protein tyrosine phosphatase type IVA 2 (Homo sapiens) (UniProt Q12974); settings: HEK293, 50 uM
T4 sequence (whole entry): T1 sequence (Q12974 whole entry)

HEK293 [21] = assay: Effect on cell proliferation of human HEK293 cells expressing empty vector at 50 uM after 1 to 9 days by MTT assay; format: cell-based; settings: hek293, 50 µM; how it was run: as §3
[22] = molecular target: T2, Protein tyrosine phosphatase type IVA 3; settings: HEK293, 25 uM
[23] = molecular target: T2, Protein tyrosine phosphatase type IVA 3; settings: HEK293, 12 uM
[24] = molecular target: T2, Protein tyrosine phosphatase type IVA 3; settings: HEK293, 12 uM; remark: listed apart in the source
[25] = molecular target: T5, Protein tyrosine phosphatase type IVA 1 (Homo sapiens) (UniProt Q93096); settings: HEK293, 50 uM
T5 sequence (whole entry): T3 sequence (Q93096 whole entry)

[26] = molecular target: T2, Protein tyrosine phosphatase type IVA 3; settings: HEK293, 50 uM; remark: listed apart in the source

T2 sequence (O75365 whole entry): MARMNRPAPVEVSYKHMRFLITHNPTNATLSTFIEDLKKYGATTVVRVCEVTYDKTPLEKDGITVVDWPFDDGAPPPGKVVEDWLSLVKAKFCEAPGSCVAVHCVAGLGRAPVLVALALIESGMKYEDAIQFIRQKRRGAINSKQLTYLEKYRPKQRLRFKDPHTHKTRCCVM

Row | Structure (SMILES) | Activity (HEK293 [2]) | Activity (HEK293 [3]) | IC50 ([4]; read-out: IC50) [µM] | Selectivity index (Homo sapiens [5]) | Selectivity index (Homo sapiens [6]) | Selectivity index (Homo sapiens [7]) | Activity (HEK293 [9]) | solubility kinetic [10] [µM] | solubility [10] | also measured
1 | COc1cc(/C=C(\C#N)C(=O)OC(C)C)cc(Br)c1O | Non-toxic | Non-toxic | 69.4 | 0.24 | 0.08 | -0.29 | Non-toxic | 144 (≈ 49 µg/mL) |  | IC50 ([1]; read-out: IC50): 69.4 µM; IC50 ([8]; read-out: IC50): 56.7 µM
2 | CCOC(=O)/C(C#N)=C/c1cc(Br)c(O)c(Br)c1 | Toxic | Toxic | 109 | 0.44 | 0.48 | 0.24 | Toxic |  | soluble | IC50 ([1]; read-out: IC50): 109 µM; IC50 ([8]; read-out: IC50): 89.1 µM
3 | C=CCOC(=O)/C(C#N)=C/c1ccc(O)c(Br)c1 | Non-toxic | Non-toxic |  |  |  |  | Non-toxic | 311 (≈ 95.8 µg/mL) |  | Activity (HEK293 [11]): Toxic
4 | C=CCOC(=O)/C(C#N)=C/c1ccc(OC)cc1 |  |  |  |  |  |  |  |  |  | IC50 [1]: Not Active; IC50 [4]: Not Active; IC50 [8]: Not Active
5 | COC(=O)/C(C#N)=C/c1ccc(O)c(Br)c1 |  |  |  |  |  |  |  |  |  | Drug uptake [12]: Active; Drug uptake [13]: Active
6 | O=C1NC(=S)S/C1=C/c1ccc(-c2ccccc2C(=O)O)o1 | Non-toxic |  | 53 | 0.54 | 0.34 | 0.22 |  | 335 (≈ 111 µg/mL) |  | inhibition [14]: inactive
7 | Nc1c[nH]c(=O)c2cc(-c3ccccc3)sc12 | Non-toxic | Non-toxic |  |  |  |  | Non-toxic |  | soluble | Activity (HEK293 [15]): Toxic; inhibition (HEK293 [16]): Active
8 | O=C(O)c1ccc[n+]2c([O-])c(-c3ccccc3)sc12 | Non-toxic | Non-toxic |  | 0.25 | 0.25 | 0.1 | Non-toxic |  | soluble | 
9 | C=CCOC(=O)/C(C#N)=C/c1cc(Br)c(O)c(OC)c1 | Non-toxic | Non-toxic |  |  |  |  | Non-toxic | 138 (≈ 46.7 µg/mL) |  | inhibition [17]: Active; Drug uptake [12]: Active; Activity (HEK293 [18]): inactive; inhibition [19]: Active; inhibition [20]: Active; Activity (HEK293 [21]): Non-toxic; inhibition [22]: Active; inhibition [14]: Active; inhibition [23]: inactive; inhibition [24]: inactive; inhibition [25]: Active; inhibition [26]: Active; Drug uptake [13]: Not Active
